Test results as given in ChEMBL document CHEMBL1132984 (J Med Chem, 2000).

Key:
Assay type in all cases: functional; call rule not given here
[1] = species: Rattus norvegicus; experiment: In vitro inhibitory concentration that relaxes KCL induced contraction in rat detrusor strips by 50%
Outline: (§1)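 Female Sprague-Dawley rat (250-350 g) detrusor strips, 4-5 mm by 10 mm, pretensioned 0.25-0.5 g in a tissue bath and contracted with an additional 15 mM KCl. Compounds added as cumulative concentrations to steady state. Contractility measured as 5 min area under the contraction curve per concentration; IC50 is the concentration relaxing KCl-induced contraction by 50%. Glyburide added at end.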

[2] = tested on: Rattus norvegicus; experiment: compound was evaluated in vivo for maximum % change in MAP in normotensive rat model after oral administration of a dose of 10 mg/kg
Outline: (§2)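 Normotensive rats given test compound orally in a separate group from the efficacy animals. Mean arterial pressure and heart rate recorded after dosing, with maximum % change in MAP from initial values reported. ED20 is the oral dose causing a 20% drop in MAP.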

[3] = tested on: Rattus norvegicus; experiment: Compound was evaluated in vivo for the % change in the frequency of spontaneous bladder contractions in the rat after oral administration of a dose of 10 mg/kg
[4] = species: Rattus norvegicus; experiment: In vitro inhibitory concentration that relaxes KCL induced contraction in rat detrusor strips by 50%; contracted; outline: as §1
[5] = species: Rattus norvegicus; experiment: In vitro inhibitory concentration that relaxes KCL induced contraction in rat detrusor strips by 50%; NE=no effect; outline: as §1
[6] = tested on: Rattus norvegicus; experiment: Effective dose in vivo for reduction in MAP in normotensive rat model after oral administration; outline: as §2
[7] = tested on: Rattus norvegicus; experiment: Effective dose in vivo for reduction in the frequency of spontaneous bladder contractions in the rat oral administration
[8] = Selectivity ratio of MAP ED20/bladder ED50
Outline: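 Ratio of the oral ED20 for a 20% MAP drop in normotensive rats to the oral ED50 for a 50% reduction in spontaneous bladder contraction frequency in the urethral-obstructed rat instability model.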

[9] = tested on: Rattus norvegicus; experiment: compound was evaluated in vivo for maximum % change in MAP in normotensive rat model after oral administration of a dose of 30 mg/kg; outline: as §2

| Structure (SMILES) | IC50 ([1]; Rattus norvegicus) | further results |
| --- | --- | --- |
| C[C@@H](/N=c1\c(O)c(O)\c1=N/c1ccc(C#N)cc1)C(C)(C)C (stereo in doubt; 42) |  | IC50 [1]: 0.37 µM |
| N#Cc1ccc(Nc2c(NC3CCCCCC3)c(=O)c2=O)cc1 |  | IC50 [4]: contracted |
| CC(/N=c1\c(O)c(O)\c1=N/c1ccc(S(N)(=O)=O)cc1)C(C)(C)C (stereo not given) | > 30 µM |  |
| CCC(C)(C)/N=c1\c(O)c(O)\c1=N/c1ccc(C#N)cc1 | > 30 µM |  |
| C[C@H](/N=c1\c(O)c(O)\c1=N/c1ccc(C#N)cc1)c1ccccc1 | > 30 µM |  |
| N#Cc1ccc(Nc2c(NCc3ccccc3)c(=O)c2=O)cc1 | > 30 µM |  |
| CC(/N=c1\c(O)c(O)\c1=N/c1ccc(C#N)cc1)c1ccc(F)cc1 (stereo not given) |  | IC50 [5]: Not Active |
| CSc1ccc(Nc2c(NC(C)C(C)(C)C)c(=O)c2=O)cc1 (stereo not given) | > 30 µM |  |
| C[C@H](/N=c1\c(O)c(O)\c1=N/c1ccc(C#N)cc1)C1CCCCC1 | > 30 µM |  |
| CC(/N=c1\c(O)c(O)\c1=N/c1ccccn1)C(C)(C)C (stereo not given) |  | IC50 [4]: contracted |
| CC(C)(C)C/N=c1\c(O)c(O)\c1=N/c1ccc(C#N)cc1 | > 30 µM |  |
| N#Cc1ccc(Nc2c(NC3CCCCC3)c(=O)c2=O)cc1 | > 30 µM |  |
| Cc1ccc(C(C)/N=c2\c(O)c(O)\c2=N/c2ccc(C#N)cc2)cc1 (stereo not given) | > 30 µM |  |
| C/N=c1\c(O)c(O)\c1=N/c1ccc(C#N)cc1 | > 30 µM |  |
| CC(C)(/N=c1\c(O)c(O)\c1=N/c1ccc(C#N)cc1)c1ccccc1 | > 30 µM |  |
| CC(/N=c1\c(O)c(O)\c1=N/c1ccc(C#N)cc1)c1ccc(OC(F)(F)F)cc1 (stereo not given) | > 30 µM |  |
| CC1(C)Oc2ccc(OC(F)(F)F)cc2[C@@H](N2Cc3ccccc3C2=O)[C@@H]1O |  | ED20 [6]: 0.2 mg/kg; ED50 [7]: 0.3 mg/kg; Ratio [8]: 0.7 |
| C[C@@H](/N=c1\c(O)c(O)\c1=N/c1ccc(C#N)cc1)C(C)(C)C (stereo in doubt; 43) |  | IC50 [1]: 24.3 µM |
| N#Cc1ccc(Nc2c(NC3CC4CCC3C4)c(=O)c2=O)cc1 (stereo in doubt; 58) |  | IC50 [1]: > 30 µM |
| CC(C)(C)/N=c1\c(O)c(O)\c1=N/c1cnc2ccccc2c1 | > 30 µM |  |

| Structure (SMILES) | IC50 ([1]; Rattus norvegicus) | further results |
| --- | --- | --- |
| CCCCCCC/N=c1\c(O)c(O)\c1=N/c1ccc(C#N)cc1 | > 30 µM |  |
| Nc1c(Nc2cccnc2)c(=O)c1=O | > 30 µM |  |
| CC(/N=c1\c(O)c(O)\c1=N/c1ccc(-n2ccnc2)cc1)C(C)(C)C (stereo not given) | > 30 µM |  |
| CC(/N=c1\c(O)c(O)\c1=N/c1cnc2ccccc2c1)C(C)(C)C (stereo not given) | > 30 µM |  |
| CC(/N=c1\c(O)c(O)\c1=N/c1ccc(OC(F)(F)F)cc1)C(C)(C)C (stereo not given) | > 30 µM |  |
| CC(/N=c1\c(O)c(O)\c1=N/c1ccc(C(F)(F)F)cc1)C(C)(C)C (stereo not given) | > 30 µM |  |
| COc1ccc(C(C)/N=c2\c(O)c(O)\c2=N/c2ccc(C#N)cc2)cc1 (stereo not given) |  | IC50 [4]: contracted |
| CC(C)(C)/N=c1\c(O)c(O)\c1=N/c1ccc2ncccc2c1 | > 30 µM |  |
| CCCc1cc(C#N)ccc1/N=c1\c(O)c(O)\c1=N/[C@H](C)C(C)(C)C | 23.1 µM |  |
| CC[C@H](/N=c1\c(O)c(O)\c1=N/c1ccc(C#N)cc1)c1ccccc1 | > 30 µM |  |
| COC(=O)c1ccc(Nc2c(NC(C)C(C)(C)C)c(=O)c2=O)cc1 (stereo not given) | > 30 µM |  |
| N#Cc1ccc(Nc2c(NC3CC4CCC3C4)c(=O)c2=O)cc1 (stereo in doubt; 57) |  | IC50 [1]: 3.35 µM |
| C[C@@H](/N=c1\c(O)c(O)\c1=N/c1ccc(C#N)c(O)c1)C(C)(C)C |  | IC50 [5]: Not Active |
| COc1cc(/N=c2\c(O)c(O)\c2=N/C(C)C(C)(C)C)c2ncccc2c1 (stereo not given) | > 30 µM |  |
| CC(/N=c1\c(O)c(O)\c1=N/c1ccccc1C#N)C(C)(C)C (stereo not given) | > 30 µM |  |
| CC(/N=c1\c(O)c(O)\c1=N/c1ccc(C#N)cc1)c1ccc([N+](=O)[O-])cc1 (stereo not given) |  | IC50 [5]: Not Active |
| CC(/N=c1\c(O)c(O)\c1=N/c1cccnc1O)C(C)(C)C (stereo not given) | > 30 µM |  |
| CC(/N=c1\c(O)c(O)\c1=N/c1ccc(-c2ccccc2)cc1)C(C)(C)C (stereo not given) | > 30 µM |  |
| CC(/N=c1\c(O)c(O)\c1=N/c1ccc(S(C)(=O)=O)cc1)C(C)(C)C (stereo not given) | > 30 µM |  |

Further molecules by falling IC50 ([1]; Rattus norvegicus), results first:

| IC50 ([1]; Rattus norvegicus) | Structure (SMILES) | further results |
| --- | --- | --- |
| 22.5 µM | CC[C@@H](/N=c1\c(O)c(O)\c1=N/c1ccc(C#N)cc1)c1ccccc1 |  |
| 21.2 µM | CC(=O)c1ccc(/N=c2\c(O)c(O)\c2=N/C(C)C(C)(C)C)cc1 (stereo not given) |  |
| 17.6 µM | CCc1cc(Nc2c(N[C@H](C)C(C)(C)C)c(=O)c2=O)ccc1C#N |  |
| 14.3 µM | N#Cc1ccc(/N=c2\c(O)c(O)\c2=N/C(CO)c2ccccc2)cc1 (stereo not given) |  |
| 13.7 µM | CC(C)/N=c1\c(O)c(O)\c1=N/c1ccc(C#N)cc1 |  |
| 11.7 µM | CC(/N=c1\c(O)c(O)\c1=N/c1cncc(Br)c1)C(C)(C)C (stereo not given) |  |
| 11.5 µM | N#Cc1ccc(Nc2c(NC3CCCC3)c(=O)c2=O)cc1 |  |
| 8.1 µM | CC(/N=c1\c(O)c(O)\c1=N/c1cccc2cccnc12)C(C)(C)C (stereo not given) |  |
| 6.05 µM | C[C@@H](/N=c1\c(O)c(O)\c1=N/c1ccc(C#N)cc1O)C(C)(C)C |  |
| 5.4 µM | CC(/N=c1\c(O)c(O)\c1=N/c1ccccc1)C(C)(C)C (stereo not given) |  |
| 4.78 µM | C[C@@H](/N=c1\c(O)c(O)\c1=N/c1ccc(C#N)cc1C(=O)c1ccccc1)C(C)(C)C |  |
| 4.6 µM | C[C@@H](/N=c1\c(O)c(O)\c1=N/c1ccc2c[nH]nc2c1)C(C)(C)C |  |
| 4.3 µM | C[C@@H](/N=c1\c(O)c(O)\c1=N/c1ccc(C#N)c(Cl)c1)C(C)(C)C |  |
| 4 µM | N#Cc1ccc(Nc2c(NC(c3ccccc3)C(F)(F)F)c(=O)c2=O)cc1 (stereo not given) |  |
| 3.34 µM | CCC(CC)/N=c1\c(O)c(O)\c1=N/c1ccc(C#N)cc1 |  |
| 3.05 µM | CC(/N=c1\c(O)c(O)\c1=N/c1cccc(C#N)c1)C(C)(C)C (stereo not given) |  |
| 2.8 µM | CC(C)(C)/N=c1\c(O)c(O)\c1=N/c1cccnc1 |  |
| 2.6 µM | C[C@@H](/N=c1\c(O)c(O)\c1=N/c1ccc(C#N)cc1)C1CCCCC1 |  |
| 2.56 µM | COc1ncccc1/N=c1\c(O)c(O)\c1=N/C(C)(C)C |  |
| 2.4 µM | COc1ccc(Nc2c(NC(C)C(C)(C)C)c(=O)c2=O)cc1 (stereo not given) |  |
| 2.1 µM | CCC(C)/N=c1\c(O)c(O)\c1=N/c1ccc(C#N)cc1 (stereo not given) |  |
| 1.95 µM | CC(/N=c1\c(O)c(O)\c1=N/c1cccnc1)C(C)(C)C (stereo not given) |  |

| IC50 ([1]; Rattus norvegicus) | Structure (SMILES) | further results |
| --- | --- | --- |
| 1.9 µM | CC(C)C(C)/N=c1\c(O)c(O)\c1=N/c1ccc(C#N)cc1 (stereo not given) |  |
| 1.9 µM | C[C@@H](/N=c1\c(O)c(O)\c1=N/c1cccnc1)C(C)(C)C |  |
| 1.84 µM | CC(C)(C)/N=c1\c(O)c(O)\c1=N/c1cccc2cnccc12 |  |
| 1.77 µM | CC(C)(C)/N=c1\c(O)c(O)\c1=N/c1cccnc1Cl |  |
| 1.68 µM | C[C@@H](/N=c1\c(O)c(O)\c1=N/c1ccncc1)C(C)(C)C |  |
| 1.36 µM | CC(/N=c1\c(O)c(O)\c1=N/c1ccncc1)C(C)(C)C (stereo not given) |  |
| 1.26 µM | CC(/N=c1\c(O)c(O)\c1=N/c1ccc(Br)cc1)C(C)(C)C (stereo not given) |  |
| 1.08 µM | Cc1cc(C#N)ccc1/N=c1\c(O)c(O)\c1=N/[C@H](C)C(C)(C)C |  |
| 0.93 µM | C[C@](O)(C(=O)Nc1ccc(C(=O)c2ccccc2)cc1)C(F)(F)F [ZD-6169] | ED20 [6]: 6.96 mg/kg; ED50 [7]: 2.4 mg/kg; Ratio [8]: 2.9 |
| 0.74 µM | C[C@@H](/N=c1\c(O)c(O)\c1=N/c1ccc2[nH]ncc2c1)C(C)(C)C |  |
| 0.67 µM | C[C@@H](/N=c1\c(O)c(O)\c1=N/c1ccc(C#N)c2c1CCCC2)C(C)(C)C |  |
| 0.63 µM | Cc1cc(/N=c2\c(O)c(O)\c2=N/[C@H](C)C(C)(C)C)ccc1C#N |  |
| 0.63 µM | CC(N/C(=N\C#N)Nc1ccncc1)C(C)(C)C (single isomer, unassigned; (+)) [PINACIDIL ANHYDROUS] |  |
| 0.56 µM | CC(C)(C)/N=c1\c(O)c(O)\c1=N/c1ccc(C#N)cc1 |  |
| 0.52 µM | CC(/N=c1\c(O)c(O)\c1=N/c1ccc(C#N)cc1)C(C)(C)C (stereo not given) | Change [9]: 8%; Change [3]: -83% |
| 0.34 µM | CC(/N=c1\c(O)c(O)\c1=N/c1ccc(CC#N)cc1)C(C)(C)C (stereo not given) |  |
| 0.29 µM | COc1cc(C#N)ccc1/N=c1\c(O)c(O)\c1=N/[C@H](C)C(C)(C)C |  |
| 0.19 µM | CC(/N=C(\NC#N)Nc1ccc(C#N)cc1)C(C)(C)C (stereo not given) | Change [2]: -19%; Change [3]: -27% |
| 0.09 µM | CCc1cc(C#N)ccc1Nc1c(N[C@H](C)C(C)(C)C)c(=O)c1=O | ED20 [6]: 2.3 mg/kg; ED50 [7]: 0.13 mg/kg; Ratio [8]: 17.7 |
| 0.075 µM | C[C@@H](/N=c1\c(O)c(O)\c1=N/c1ccc(C#N)cc1Br)C(C)(C)C |  |
| 0.056 µM | C[C@@H](/N=c1\c(O)c(O)\c1=N/c1ccc(C#N)cc1)c1ccccc1 |  |
| 0.041 µM | C[C@@H](/N=c1\c(O)c(O)\c1=N/c1ccc(C#N)cc1Cl)C(C)(C)C |  |
